This is an account of results in ChEMBL document CHEMBL1123251, “N-(cyanomethyl)- and N-(2-methoxy-1-cyanoethyl)anthracyclines and related carboxyl derivatives” (J Med Chem, 1986).

Data set [1] in a line: Compound was evaluated for the change in Tm of isolated helical DNA in solution. The data set is classed as ADME. In a few lines:
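Thermal denaturation of calf thymus DNA (5.2×10⁻⁵ M, P) with drug at 5.2×10⁻⁶ M in 0.01 M phosphate buffer pH 7, 10⁻⁵ M EDTA, 5% Me2SO. ΔTm = Tm(DNA–drug complex) − Tm(DNA).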

Data set [2] concerns P388. Nature of the data set: Compound was evaluated for the antitumor efficacy at optimal dose 0.012 mg/kg against leukemia P388 in mice on day 1,. The data set is classed as functional, Mus musculus.
Data set [3] in a line: Percent recovery of compound at pH 4. The data set is classed as ADME. In a few lines: (§1)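 Drug stock in CH₃CN or EtOH was diluted 1:1 with citrate buffer (pH 4) or phosphate buffer (pH 7) and held at 23 °C for 22 h. Remaining drug was measured by reversed-phase C18 (5 μm) HPLC, eluting with 0.1 N NaH₂PO₄–CH₃CN (70:30 or 66:34, depending on compound). Result is reported as % recovery.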

A short description of data set [4]: Percent recovery of compound at pH 7. The data set is classed as ADME. In a few lines: as §1
The next data set relates to P388/ADR. As to the kind of experiment: Compound was evaluated for the growth inhibition of P388/ADR cells. The data set is classed as functional, cell-based. The settings on record: Mus musculus. In outline:
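P388/ADR, a P388 subline selected for anthracycline resistance, grown in culture and exposed to drug for 48 h. IC50 (μM) was taken for growth inhibition. Resistance index = IC50 in P388/ADR ÷ IC50 in parent P388/S cells.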

Data set [5] has as its system L1210. As to the kind of experiment: Compound was evaluated for the 50% inhibition of the incorporation of [3H]uridine in the RNA (inhibition of synthesis in leukemia L1210 cells). The settings on record: Mus musculus, read-out: ED50 (the source's name).
Data set [6] relates to L1210. Nature of the data set: Compound was evaluated for the 50% inhibition of the incorporation of [3H]- thymidine in the DNA (inhibition of synthesis in leukemia L1210 cells). The data set is classed as functional. The settings on record: Mus musculus, read-out: ED50 (the source's name).
Data set [7] can be described thus: Percent recovery of compound at pH 2. The data set is classed as ADME. In a few lines:
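Drug stocks in CH3CN or EtOH were diluted 1:1 with phosphate buffer (pH 7), citrate buffer (pH 4) or 0.1 N HCl–KCl (pH 2). Solutions were held at 23 °C for 22 h, then aliquots were analysed by reversed-phase C18 HPLC eluted with 0.1 N NaH2PO4–CH3CN. Percent of drug recovered was reported.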

The nature of data set [8]: Partition coefficient in octanol-phosphate buffer at pH 7.4.
Data set [9] deals with P388/S. Nature of the data set: (§2) Compound was evaluated for the growth inhibition of P388/s cells. The data set is classed as functional, cell-based. As to conditions: Mus musculus. In outline:
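Cultured P388 cells were exposed to drug for 48 h and the IC50 for growth inhibition determined.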

Data set [10] deals with P388. Nature of the data set: Compound was evaluated for the antitumor efficacy at optimal dose 8.0 mg/kg against leukemia P388 in mice on day q4d 5, 9, 13.,. The data set is classed as functional, Mus musculus.
In data set [11] the test system is P388. Nature of the data set: Compound was evaluated for the antitumor efficacy at optimal dose 3.1 mg/kg against leukemia P388 in mice on day 1,. The data set is classed as functional, Mus musculus.
In data set [12] the test system is P388. As to the kind of experiment: Compound was evaluated for the antitumor efficacy at optimal dose 7.5 mg/kg against leukemia P388 in mice on day 1,. The data set is classed as functional, Mus musculus.
Data set [13] concerns P388/S. The data set is described as §2. The data set is classed as functional, cell-based. As to conditions: Mus musculus. In a few lines: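 Growth inhibition of P388/S cells (the standard screening P388 line) in culture after 48-h drug exposure; IC50 reported in μM.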
The source holds these as a separate data set.

For `COc1cccc2c1C(=O)c1c(O)c3c(c(O)c1C2=O)C[C@@](O)(C(=O)CO)C[C@@H]3OC1CC(N2CCOCC2C#N)C(O)C(C)O1` (stereo not given in full), the “Change in Tm” value in data set [1] was 8.7. Moreover, the T/C (in general, the ratio of treated to control) in the data set on P388 [2] was 262%. Moreover, the values for the Recovery in data set [3], in data set [4] and in [7] were 54%, 74% and 10%, respectively. Also, the IC50 (commonly the concentration that gives 50% inhibition) in the data set on P388/ADR worked out at 0.3 nM. Further, the EC50 in the data set with L1210 [5] came to 0.53 nM; with L1210 [6] it was 3 nM.
With `COc1cccc2c1C(=O)c1c(O)c3c(c(O)c1C2=O)C[C@@](O)(C(C)=O)C[C@@H]3OC1CC(NCC(=O)O)C(O)C(C)O1` (stereo not given in full), in [8], the logD (usually lipophilicity at a set pH, counting ionised and neutral species) was 0.43. Further, the “Change in Tm” value in [1] is on record as 2.2. Moreover, the EC50 is 100000 nM in the data set on L1210 [5] and above 100000 nM with L1210 [6].
`COCC(C#N)NC1CC(O[C@H]2C[C@](O)(C(=O)CO)Cc3c(O)c4c(c(O)c32)C(=O)c2c(OC)cccc2C4=O)OC(C)C1O` (stereo not given in full) had a logD in [8] of 0.92. Further, the “Change in Tm” value in [1] was determined as 12.5. Moreover, the Recovery in data set [3] worked out at 29%; in [4] it was 28%; in data set [7] it was 58%. For the same compound, the values for the EC50 in the data set on L1210 [5] and with L1210 [6] were 400 nM and 800 nM, respectively. Further, half-maximal inhibition in the data set on P388/S [9] (IC50) required 37 nM.
Turning to `CCOC(=O)CNC1CC(O[C@H]2C[C@](O)(C(C)=O)Cc3c(O)c4c(c(O)c32)C(=O)c2c(OC)cccc2C4=O)OC(C)C1O` (stereo not given in full), the “Change in Tm” value in data set [1] is reported as 0. Further, the EC50 came out at 11000 nM in the data set on L1210 [5] and 13000 nM in the data set with L1210 [6].
In turn, `COCC(C#N)NC1CC(O[C@H]2C[C@](O)(C(C)=O)Cc3c(O)c4c(c(O)c32)C(=O)c2c(OC)cccc2C4=O)OC(C)C1O` (stereo not given in full) showed a logD in [8] of 2.64. Besides, in [1], the “Change in Tm” value stood at 9.4. Further, the EC50 in the data set on L1210 [5] and in the data set with L1210 [6] was 510 nM throughout.
Consider `CCOC(=O)CCCNC1CC(O[C@H]2C[C@](O)(C(C)=O)Cc3c(O)c4c(c(O)c32)C(=O)c2c(OC)cccc2C4=O)OC(C)C1O` (stereo not given in full), for which, in data set [8], the logD turned out to be 2.04. In data set [1], the “Change in Tm” value stood at 8.4. Also, the EC50 was 370 nM with L1210 [5] and 1300 nM with L1210 [6].
Taken in the same sequence, the figures for `COc1cccc2c1C(=O)c1c(O)c3c(c(O)c1C2=O)C[C@@](O)(C(C)=O)C[C@@H]3OC1CC(N(CC#N)CC(=O)[O-])C(O)C(C)O1.[Na+]` (stereo not given in full) were 0.03, 2.2, 5300 nM and 14000 nM.
Taken in the same sequence, the figures for `COc1cccc2c1C(=O)c1c(O)c3c(c(O)c1C2=O)C[C@@](O)(C(C)=O)C[C@@H]3OC1CC(NCC#N)C(O)C(C)O1` (stereo not given in full) were 2.28, 11.7, 820 nM and 1800 nM.
Regarding `COc1cccc2c1C(=O)c1c(O)c3c(c(O)c1C2=O)C[C@@](O)(C(=O)CO)C[C@@H]3OC1CC(NCC#N)C(O)C(C)O1` (stereo not given in full), the logD in data set [8] was 1.2. The “Change in Tm” value in [1] is recorded as 13.9. Moreover, the Recovery was 86% in data set [3], 82% in [4] and 92% in [7]. Besides, the EC50 was determined as 290 nM in the data set with L1210 [5] and 1200 nM in the data set with L1210 [6]. Also, the T/C in the data set on P388 [10] turned out to be 148%; in the data set with P388 [11], 184%. In addition, the half-maximal inhibitory concentration (IC50) in the data set on P388/S [9] came to 28 nM.
In data set [8], `COc1cccc2c1C(=O)c1c(O)c3c(c(O)c1C2=O)C[C@@](O)(C(C)=O)C[C@@H]3OC1CC(NCC(N)=O)C(O)C(C)O1` (stereo not given in full) had a logD of 1.65. In addition, the “Change in Tm” value in data set [1] is reported as 3.5. Also, the EC50 turned out to be 1700 nM in the data set on L1210 [5] and 7500 nM in the data set on L1210 [6].
Take `CCOC(=O)CN(CC#N)C1CC(O[C@H]2C[C@](O)(C(C)=O)Cc3c(O)c4c(c(O)c32)C(=O)c2c(OC)cccc2C4=O)OC(C)C1O` (stereo not given in full): the values for the EC50 with L1210 [5] and in the data set on L1210 [6] were 3500 nM and 7000 nM, respectively.
As to `COc1cccc2c1C(=O)c1c(O)c3c(c(O)c1C2=O)C[C@@](O)(C(C)=O)C[C@@H]3O[C@H]1C[C@H](N)[C@H](O)[C@H](C)O1` [DAUNORUBICIN], the “Change in Tm” value in [1] was determined as 10.5. Besides, the EC50 was determined as 330 nM with L1210 [5] and 660 nM in the data set on L1210 [6].
For the compound `COc1cccc2c1C(=O)c1c(O)c3c(c(O)c1C2=O)C[C@@](O)(C(=O)CO)C[C@@H]3O[C@H]1C[C@H](N)[C@H](O)[C@H](C)O1` [DOXORUBICIN], the T/C was 252% in the data set on P388 [12] and 160% in the data set on P388 [10]. In data set [1], the “Change in Tm” value was determined as 12.8. Further, the IC50 amounted to 8200 nM in the data set on P388/ADR and 68 nM in the data set on P388/S [13]. In addition, the EC50 was determined as 580 nM with L1210 [5] and 1600 nM in the data set with L1210 [6].
